Laboratory results as given in ChEMBL document CHEMBL1124345, “Linear and proximal benzo-separated alkylated xanthines as adenosine-receptor antagonists” (J Med Chem, 1989).

What was measured:
[1] = biological target: Adenosine receptors; A1 & A2 (Rattus norvegicus) (UniProt P29276+P25099+P30543); assay: (§1) Selectivity for A2 and A1 receptors was evaluated; assay type: protein assay
Summary of the method: (§2)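 Rat brain membranes (A1) bound with 1 nM [3H]-N6-cyclohexyladenosine (25 Ci/mmol). Rat striatal membranes (A2) bound with 4 nM [3H]NECA (30 Ci/mmol) in the presence of 50 nM N6-cyclopentyladenosine. Both incubations ran 1 h at 25 °C. Selectivity compares the affinities from the two binding assays.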

[2] = biological target: Adenosine A2 receptor (Rattus norvegicus, UniProt P29276+P30543); assay: Binding affinity against Adenosine A2 receptor in rat striatal membrane, using [3H]-NECA as the radioligand.
[3] = biological target: T1, Adenosine receptor A1 (Rattus norvegicus, UniProt P25099); assay: Binding affinity against Adenosine A1 receptor in rat brain membrane, using [3H]N6-cyclohexyladenosine as the radioligand; assay type: tissue-based
T1 sequence (P25099 whole entry): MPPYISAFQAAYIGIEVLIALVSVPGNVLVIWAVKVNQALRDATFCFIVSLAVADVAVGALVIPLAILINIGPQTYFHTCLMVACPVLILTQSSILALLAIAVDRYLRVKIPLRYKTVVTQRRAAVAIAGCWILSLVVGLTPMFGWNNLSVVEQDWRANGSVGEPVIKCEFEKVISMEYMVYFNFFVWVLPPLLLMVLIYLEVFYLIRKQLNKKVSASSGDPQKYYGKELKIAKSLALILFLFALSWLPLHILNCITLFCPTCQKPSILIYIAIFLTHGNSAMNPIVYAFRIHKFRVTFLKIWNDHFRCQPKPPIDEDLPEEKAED

[4] = as §1; summary of the method: as §2

Compound | Ratio [1] | Ki [2] [µM] | Ki [3] [µM] | Ratio [4]
Cn1c(=O)c2cc3ncn(C)c3cc2n(C)c1=O | 3.8 | 58 | 15.2 | –
CCn1c(=O)c2cc3nc(-c4ccccc4)[nH]c3cc2n(CC)c1=O | – | > 100 | > 100 | –
CCCCn1c(=O)c2cc3nc[nH]c3cc2n(CCCC)c1=O | 3.7 | 0.67 | 0.179 | –
Cn1c(=O)c2cc3nc(-c4ccccc4)[nH]c3cc2n(C)c1=O | – | > 100 | > 100 | –
CC(C)Cn1c(=O)n(C)c(=O)c2nc[nH]c21 [ISOBUTYLMETHYLXANTHINE] | – | 13.8 | – | 5.6
Cn1c(=O)c2ncn(C)c2n(C)c1=O [ISOCAFFIENE] | – | – | > 1000 | –
CCn1c(=O)c2c3nc(-c4ccccc4)[nH]c3ccc2n(CC)c1=O | – | 58 | > 100 | –
CCCn1c(=O)c2cc3nc[nH]c3cc2n(CCC)c1=O | 10.7 | 1.32 | 0.123 | –
CC(C)Cn1c(=O)n(C)c(=O)c2cc3[nH]cnc3cc21 | 3.9 | 2.4 | 0.62 | –
Cn1c(=O)c2cc3c(cc2n(C)c1=O)ncn3C | 1.99 | 23 | 11.6 | –

Results, then the compound that gave them:

Ratio [1] | Ki [2] [µM] | Ki [3] [µM] | Ratio [4] | Compound
3.6 | 85 | – | – | Cn1c(=O)c2cc3nc[nH]c3cc2n(C)c1=O
– | – | 24 | – | Cn1c(=O)c2cc3[nH]cnc3cc2n(C)c1=O
1.23 | 12.7 | 10.3 | – | Cn1c(=O)c2c3c(ccc2n(C)c1=O)ncn3C
2.7 | 0.79 | 0.296 | – | CCCn1c(=O)c2c3nc[nH]c3ccc2n(CCC)c1=O
11.2 | 1.96 | 0.174 | – | CCCCn1c(=O)c2c3nc[nH]c3ccc2n(CCCC)c1=O
2.3 | 1.97 | 0.86 | – | CC(C)Cn1c(=O)n(C)c(=O)c2c3nc[nH]c3ccc21
1.34 | 17.9 | 13.4 | – | Cn1c(=O)c2c3nc[nH]c3ccc2n(C)c1=O
– | 10.4 | 0.45 | 23 | Cn1c(=O)c2c3nc(-c4ccccc4)[nH]c3ccc2n(C)c1=O
